Test results taken from BindingDB's records for doi:10.1016/j.bmc.2008.04.041 (The University of Tokushima, 2008).

Key:
[1] = target: Epidermal growth factor receptor (Homo sapiens, UniProt P00533); test: Inhibition of human A431 cell EGFRK assessed as 32P phosphorylation by scintillation counter
Summary of the method: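 Solubilized A431 cell lysate, debris removed, incubated with or without EGF for 30 min at 25 °C. Reaction started with [γ-³²P]ATP, 10 min at 0 °C. After stopping and washing, receptor phosphorylation measured as ³²P by scintillation counting.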

[2] = target: 72 kDa type IV collagenase (Homo sapiens, UniProt P08253); test: Inhibition of human bowes melanoma cell MMP2
[3] = target: Vascular endothelial growth factor receptor 1 (Homo sapiens, UniProt P17948); test: Inhibition of Flt1 expressed in mouse NIH3T3 cells by autoradiography
[4] = target: Matrix metalloproteinase-9 (Bos taurus, UniProt P52176); test: Inhibition of bovine arterial endothelial cell MMP9
Chain of Matrix metalloproteinase-9 (P52176 whole entry): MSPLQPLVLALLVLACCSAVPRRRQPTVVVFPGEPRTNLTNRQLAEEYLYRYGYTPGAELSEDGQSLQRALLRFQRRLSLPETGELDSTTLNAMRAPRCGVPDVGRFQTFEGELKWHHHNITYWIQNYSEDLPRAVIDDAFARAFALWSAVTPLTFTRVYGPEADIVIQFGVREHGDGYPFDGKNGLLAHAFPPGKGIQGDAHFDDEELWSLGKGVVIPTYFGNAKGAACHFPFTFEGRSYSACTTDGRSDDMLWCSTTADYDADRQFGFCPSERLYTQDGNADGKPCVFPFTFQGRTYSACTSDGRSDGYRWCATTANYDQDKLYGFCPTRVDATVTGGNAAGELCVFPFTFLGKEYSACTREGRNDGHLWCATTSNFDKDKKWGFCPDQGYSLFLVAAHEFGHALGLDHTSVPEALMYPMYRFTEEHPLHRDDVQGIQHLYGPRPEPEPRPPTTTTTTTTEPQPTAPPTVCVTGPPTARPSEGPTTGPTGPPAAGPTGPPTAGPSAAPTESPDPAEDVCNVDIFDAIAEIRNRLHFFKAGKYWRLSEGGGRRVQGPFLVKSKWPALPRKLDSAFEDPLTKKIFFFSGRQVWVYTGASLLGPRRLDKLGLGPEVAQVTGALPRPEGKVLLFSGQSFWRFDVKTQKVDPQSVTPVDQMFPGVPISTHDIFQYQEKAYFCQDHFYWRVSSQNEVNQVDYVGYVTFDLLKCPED

Chain of Vascular endothelial growth factor receptor 1 (P17948 whole entry): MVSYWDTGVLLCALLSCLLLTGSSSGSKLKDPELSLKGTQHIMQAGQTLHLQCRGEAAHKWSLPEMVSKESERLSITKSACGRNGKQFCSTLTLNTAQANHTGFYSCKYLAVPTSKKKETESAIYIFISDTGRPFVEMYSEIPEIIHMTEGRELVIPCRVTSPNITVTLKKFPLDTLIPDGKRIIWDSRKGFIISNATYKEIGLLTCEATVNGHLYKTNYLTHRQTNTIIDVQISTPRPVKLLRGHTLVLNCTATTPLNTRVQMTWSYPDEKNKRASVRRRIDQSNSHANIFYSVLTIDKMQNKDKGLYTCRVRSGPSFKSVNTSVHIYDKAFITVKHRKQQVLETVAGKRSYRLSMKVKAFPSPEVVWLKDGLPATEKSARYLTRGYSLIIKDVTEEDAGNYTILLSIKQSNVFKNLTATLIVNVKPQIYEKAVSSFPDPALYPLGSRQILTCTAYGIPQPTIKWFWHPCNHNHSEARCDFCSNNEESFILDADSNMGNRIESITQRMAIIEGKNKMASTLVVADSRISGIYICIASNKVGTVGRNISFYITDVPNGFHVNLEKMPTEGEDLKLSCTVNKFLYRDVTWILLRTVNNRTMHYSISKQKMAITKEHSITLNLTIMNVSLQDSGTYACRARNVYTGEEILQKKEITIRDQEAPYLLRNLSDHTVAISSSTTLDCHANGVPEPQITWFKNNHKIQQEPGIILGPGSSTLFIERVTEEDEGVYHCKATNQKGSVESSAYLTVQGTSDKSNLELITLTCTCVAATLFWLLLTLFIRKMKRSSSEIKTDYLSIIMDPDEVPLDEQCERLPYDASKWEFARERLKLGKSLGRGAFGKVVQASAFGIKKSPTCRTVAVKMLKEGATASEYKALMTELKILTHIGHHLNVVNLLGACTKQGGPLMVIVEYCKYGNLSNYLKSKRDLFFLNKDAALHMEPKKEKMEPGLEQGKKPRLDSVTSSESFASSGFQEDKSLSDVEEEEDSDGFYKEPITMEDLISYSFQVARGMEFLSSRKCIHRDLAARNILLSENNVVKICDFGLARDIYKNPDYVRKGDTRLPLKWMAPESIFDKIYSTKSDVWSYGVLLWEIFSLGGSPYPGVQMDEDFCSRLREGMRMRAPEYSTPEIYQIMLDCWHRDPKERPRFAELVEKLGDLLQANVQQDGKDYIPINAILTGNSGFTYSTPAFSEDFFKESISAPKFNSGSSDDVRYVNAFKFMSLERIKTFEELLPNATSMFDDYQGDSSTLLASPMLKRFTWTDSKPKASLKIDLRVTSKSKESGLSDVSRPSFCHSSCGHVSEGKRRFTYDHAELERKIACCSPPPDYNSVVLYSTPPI
Chain of 72 kDa type IV collagenase (P08253 whole entry): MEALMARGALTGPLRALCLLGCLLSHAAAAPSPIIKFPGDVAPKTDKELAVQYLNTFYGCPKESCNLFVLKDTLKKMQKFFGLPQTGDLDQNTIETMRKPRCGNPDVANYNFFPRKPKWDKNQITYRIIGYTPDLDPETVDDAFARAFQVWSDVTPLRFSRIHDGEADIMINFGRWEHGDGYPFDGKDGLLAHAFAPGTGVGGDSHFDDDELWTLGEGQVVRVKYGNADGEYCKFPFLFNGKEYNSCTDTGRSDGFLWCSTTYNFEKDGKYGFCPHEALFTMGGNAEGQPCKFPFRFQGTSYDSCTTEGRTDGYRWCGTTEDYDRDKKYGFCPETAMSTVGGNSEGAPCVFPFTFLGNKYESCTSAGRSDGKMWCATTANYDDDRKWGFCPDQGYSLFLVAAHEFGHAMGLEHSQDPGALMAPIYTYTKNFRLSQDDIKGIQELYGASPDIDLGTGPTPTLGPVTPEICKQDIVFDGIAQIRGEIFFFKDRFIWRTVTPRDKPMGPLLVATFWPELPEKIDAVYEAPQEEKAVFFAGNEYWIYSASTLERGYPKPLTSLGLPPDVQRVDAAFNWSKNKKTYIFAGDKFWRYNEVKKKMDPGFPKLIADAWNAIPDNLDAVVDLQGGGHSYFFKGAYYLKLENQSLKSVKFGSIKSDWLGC
Chain of Epidermal growth factor receptor (P00533 whole entry): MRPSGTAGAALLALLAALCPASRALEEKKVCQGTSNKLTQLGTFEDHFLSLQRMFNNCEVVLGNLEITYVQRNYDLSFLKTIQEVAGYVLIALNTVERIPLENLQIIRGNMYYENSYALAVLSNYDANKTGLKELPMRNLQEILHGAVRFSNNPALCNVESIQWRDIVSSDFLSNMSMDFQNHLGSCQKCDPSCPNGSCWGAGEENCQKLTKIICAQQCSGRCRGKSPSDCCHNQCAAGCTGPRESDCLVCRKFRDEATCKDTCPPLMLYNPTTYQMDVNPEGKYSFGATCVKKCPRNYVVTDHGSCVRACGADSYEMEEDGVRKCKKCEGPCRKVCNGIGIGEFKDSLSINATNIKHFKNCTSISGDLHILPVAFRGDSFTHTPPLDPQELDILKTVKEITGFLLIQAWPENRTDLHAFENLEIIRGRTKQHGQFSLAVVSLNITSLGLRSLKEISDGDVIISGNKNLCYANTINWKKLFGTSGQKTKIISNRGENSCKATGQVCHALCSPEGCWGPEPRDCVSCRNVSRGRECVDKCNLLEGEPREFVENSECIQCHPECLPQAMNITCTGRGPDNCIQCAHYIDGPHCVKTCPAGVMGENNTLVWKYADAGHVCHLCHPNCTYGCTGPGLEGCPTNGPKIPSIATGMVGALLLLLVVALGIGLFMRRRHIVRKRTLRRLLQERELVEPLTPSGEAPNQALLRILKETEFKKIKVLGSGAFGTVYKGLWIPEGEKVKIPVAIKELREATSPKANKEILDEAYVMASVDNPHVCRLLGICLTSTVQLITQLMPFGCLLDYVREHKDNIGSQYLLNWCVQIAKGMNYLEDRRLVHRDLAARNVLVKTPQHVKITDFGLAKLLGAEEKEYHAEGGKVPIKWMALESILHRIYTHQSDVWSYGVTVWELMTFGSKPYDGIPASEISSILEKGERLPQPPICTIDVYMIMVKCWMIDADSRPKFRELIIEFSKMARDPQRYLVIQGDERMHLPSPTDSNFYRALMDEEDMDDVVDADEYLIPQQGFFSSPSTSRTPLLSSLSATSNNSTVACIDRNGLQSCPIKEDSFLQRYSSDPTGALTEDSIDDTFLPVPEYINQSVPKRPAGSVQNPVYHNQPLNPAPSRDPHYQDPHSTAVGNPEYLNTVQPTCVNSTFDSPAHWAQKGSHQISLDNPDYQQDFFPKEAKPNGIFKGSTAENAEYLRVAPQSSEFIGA

IC50 [2] [µM] | IC50 [4] [µM] | SMILES | IC50 [1] [µM] | IC50 [3] [µM]
> 240 | > 240 | COC[C@@H](Cn1ccnc1[N+](=O)[O-])OC(=O)c1ccc(NC(=O)C(F)(F)F)cc1 [TX-2045] | – | –
> 240 | > 240 | COC[C@H](Cn1ccnc1[N+](=O)[O-])OC(=O)c1ccc(NC(=O)C(F)(F)F)cc1 [TX-2046] | – | –

The remaining lines, values behind:

SMILES | IC50 [2] [µM] | IC50 [4] [µM] | IC50 [1] [µM] | IC50 [3] [µM]
COC[C@H](Cn1ccnc1[N+](=O)[O-])OC(=O)c1ccc(NC=C2C(=O)C=CC2=O)cc1 [TX-2044] | – | – | 23 | –
COC[C@@H](Cn1ccnc1[N+](=O)[O-])OC(=O)c1ccc(NC=C2C(=O)C=CC2=O)cc1 | 24 | 53 | – | 23.4
CC(C)(C)c1ccc(OC[C@@H](Cn2ccnc2[N+](=O)[O-])OC(=O)c2ccc(NC=C3C(=O)C=CC3=O)cc2)cc1 [TX-2036] | – | 67 | 1.8 | 18.4
CC(C)(C)c1ccc(OC[C@H](Cn2ccnc2[N+](=O)[O-])OC(=O)c2ccc(NC=C3C(=O)C=CC3=O)cc2)cc1 [TX-2037] | 183 | 103 | 18.4 | 184
